In brackets after ≈: the same amount, converted by molar mass. Activity calls are given as the source filed them.
Experiments:
Candida albicans = test: Antifungal activity against Candida albicans ATCC 10231 by broth microdilution method; type: functional
Outline: (§1)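 Broth microdilution per NCCLS. Compounds dissolved in DMSO as 10 mg/mL stock, diluted in Mueller Hinton broth (bacteria) or Sabouraud dextrose broth (fungi). Amikacin served as the positive control for bacteria and nystatin for fungi.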

NCI-H460 [1] = test: Cytotoxicity against multidrug resistant human NCI-H460 cells after 72 hrs by MTT assay; type: functional, cell-based; conditions: NCI-H460, 72 h
Outline: (§2)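 Seeding in 96-well plates at 1000 (NCI-H460), 2000 (NCI-H460/R) or 4000 (HaCaT) cells/well, treated after 24 h for 72 h. MTT at 0.4 mg/mL final, 4 h at 37 °C. Formazan dissolved in DMSO, absorbance read at 540 nm. Inhibition % = (1 − A treated/A untreated)×100. IC30 and IC50 obtained by linear regression.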

Escherichia coli = test: Antibacterial activity against Escherichia coli ATCC 25922 by broth microdilution method; type: functional; outline: as §1
NCI-H460 [2] = test: Cytotoxicity against human NCI-H460 cells after 72 hrs by MTT assay; type: functional, cell-based; conditions: NCI-H460, 72 h; outline: as §2
Pseudomonas aeruginosa = test: Antibacterial activity against Pseudomonas aeruginosa ATCC 9027 by broth microdilution method; type: functional; outline: as §1
[3] = Selectivity ratio of IC30/IC50 for human HaCaT cells to IC30/IC50 for human NCI-H460 cells; type: ADME, cell-based; conditions: HaCaT cells versus NCI-H460 cells
Outline: (§3)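 Fold threshold of 1.5 used to call selectivity to cancer cells, resistance, or selectivity to MDR cells.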

Kocuria rhizophila = test: Antibacterial activity against Kocuria rhizophila ATCC 9341 by broth microdilution method; type: functional; conditions: DC2201; outline: as §1
Aspergillus brasiliensis = test: Antifungal activity against Aspergillus brasiliensis ATCC 16404 by broth microdilution method; type: functional; outline: as §1
Micrococcus luteus [4] = test: Antibacterial activity against Micrococcus luteus ATCC 4698 by broth microdilution method; type: functional; conditions: NCTC 2665; outline: as §1
HaCaT [5] = test: Cytotoxicity against human HaCaT cells after 72 hrs by MTT assay; type: cell-based; conditions: for IC50: Homo sapiens, HaCaT; for IC30: human, hacat; outline: as §2
Proteus hauseri = test: Antibacterial activity against Proteus hauseri ATCC 13315 by broth microdilution method; type: functional; outline: as §1
Clostridium sporogenes = test: Antibacterial activity against Clostridium sporogenes ATCC 19404 by broth microdilution method; type: functional; outline: as §1
Salmonella enteritidis = test: Antibacterial activity against Salmonella enterica subsp. enterica serovar Enteritidis ATCC 13076 by broth microdilution method; type: functional; outline: as §1
Micrococcus luteus [6] = test: Antibacterial activity against Micrococcus luteus ATCC 10240 by broth microdilution method; type: functional; outline: as §1
Staphylococcus aureus = test: Antibacterial activity against Staphylococcus aureus ATCC 6538 by broth microdilution method; type: functional; outline: as §1
Saccharomyces cerevisiae = test: Antifungal activity against Saccharomyces cerevisiae ATCC 9763 by broth microdilution method; type: functional; outline: as §1
Bacillus spizizenii = test: Antibacterial activity against Bacillus subtilis ATCC 6633 by broth microdilution method; type: functional; outline: as §1
[7] = Selectivity ratio of IC30/IC50 for human HaCaT cells to IC30/IC50 for multidrug resistant human NCI-H460 cells; type: ADME, cell-based; conditions: HaCaT cells versus multidrug resistant NCI-H460 cells; outline: as §3
NCI-H460 [8] = test: Induction of apoptosis in multidrug resistant human NCI-H460 cells assessed as early apoptotic cells at 25 uM after 72 hrs by annexin-V/propidium iodide staining-based flow cytometric analysis (reference value: 1.1%); type: functional
NCI-H460 [9] = test: Induction of apoptosis in multidrug resistant human NCI-H460 cells assessed as live cells at 25 uM after 72 hrs by annexin-V/propidium iodide staining-based flow cytometric analysis (reference value: 96.4%); type: functional
NCI-H460 [10] = test: Induction of apoptosis in human NCI-H460 cells assessed as dead cells at 25 uM after 72 hrs by annexin-V/propidium iodide staining-based flow cytometric analysis (reference value: 1.2%); type: functional
NCI-H460 [11] = test: Induction of apoptosis in multidrug resistant human NCI-H460 cells assessed as late apoptotic/necrotic cells at 25 uM after 72 hrs by annexin-V/propidium iodide staining-based flow cytometric analysis (reference value: 1%); type: functional
NCI-H460 [12] = test: Induction of apoptosis in human NCI-H460 cells assessed as early apoptotic cells at 25 uM after 72 hrs by annexin-V/propidium iodide staining-based flow cytometric analysis (reference value: 0.3%); type: functional
[13] = Induction of apoptosis in human HaCaT cells assessed as live cells at 25 uM after 72 hrs by annexin-V/propidium iodide staining-based flow cytometric analysis (reference value: 96.8%); type: cell-based; conditions: read-out: Activity
HaCaT [14] = test: Induction of apoptosis in human HaCaT cells assessed as late apoptotic/necrotic cells at 25 uM after 72 hrs by annexin-V/propidium iodide staining-based flow cytometric analysis (reference value: 0.2%); type: cell-based
HaCaT [15] = test: Induction of apoptosis in human HaCaT cells assessed as dead cells at 25 uM after 72 hrs by annexin-V/propidium iodide staining-based flow cytometric analysis (reference value: 2.8%); type: cell-based
NCI-H460 [16] = test: Induction of apoptosis in human NCI-H460 cells assessed as live cells at 25 uM after 72 hrs by annexin-V/propidium iodide staining-based flow cytometric analysis (reference value: 98.3%); type: functional
NCI-H460 [17] = test: Induction of superoxide anion generation in multidrug resistant human NCI-H460 cells at 25 uM after 72 hrs by DHE staining-based flow cytometric analysis relative to control; type: functional, cell-based
Outline: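 Seeded as for cell death (50,000 or 100,000 cells/well), treated 72 h at 25 µM, with CDDP 5 µM as control. Adherent cells trypsinized and loaded with 1 µM DHE for 30 min at 37 °C in the dark, then washed twice in PBS. Flow cytometry at ex 488/em 585 nm (FL2-H). Mean fluorescence intensity corrected for autofluorescence and compared with untreated control.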

HaCaT [18] = test: Induction of apoptosis in human HaCaT cells assessed as early apoptotic cells at 25 uM after 72 hrs by annexin-V/propidium iodide staining-based flow cytometric analysis (reference value: 0.2%); type: cell-based
NCI-H460 [19] = test: Induction of apoptosis in human NCI-H460 cells assessed as late apoptotic/necrotic cells at 25 uM after 72 hrs by annexin-V/propidium iodide staining-based flow cytometric analysis (reference value: 0.2%); type: functional
NCI-H460 [20] = test: Induction of apoptosis in multidrug resistant human NCI-H460 cells assessed as dead cells at 25 uM after 72 hrs by annexin-V/propidium iodide staining-based flow cytometric analysis (reference value: 1.5%); type: functional

| MIC (Candida albicans) [µM] | MIC (Escherichia coli) [µM] | MIC (Pseudomonas aeruginosa) [µM] | MIC (Kocuria rhizophila) [µM] | MIC (Aspergillus brasiliensis) [µM] | MIC (Micrococcus luteus [4]) [µM] | MIC (Proteus hauseri) [µM] | MIC (Clostridium sporogenes) [µM] | MIC (Salmonella enteritidis) [µM] | MIC (Micrococcus luteus [6]) [µM] | MIC (Staphylococcus aureus) [µM] | MIC (Saccharomyces cerevisiae) [µM] | MIC (Bacillus spizizenii) [µM] | Structure (SMILES) | IC30 (NCI-H460 [1]) [µM] | IC50 (NCI-H460 [1]) [µM] | IC30 (NCI-H460 [2]) [µM] | IC50 (NCI-H460 [2]) [µM] | IC50 (HaCaT [5]) [µM] | IC30 (HaCaT [5]) [µM] | further results |
| --- | --- | --- | --- | --- | --- | --- | --- | --- | --- | --- | --- | --- | --- | --- | --- | --- | --- | --- | --- | --- |
| 1510 (≈ 313 µg/mL) | 24 (≈ 4.97 µg/mL) | 758 (≈ 157 µg/mL) | 381 (≈ 79 µg/mL) | 48 (≈ 9.95 µg/mL) | 758 (≈ 157 µg/mL) | 758 (≈ 157 µg/mL) | 758 (≈ 157 µg/mL) | 381 (≈ 79 µg/mL) | 24 (≈ 4.97 µg/mL) | 24 (≈ 4.97 µg/mL) | 1510 (≈ 313 µg/mL) | 758 (≈ 157 µg/mL) | CCNC1=CC(=O)C=C(C(C)(C)C)C1=O | 5 | 14 | 4 | 13 | 30 | 22 | selectivity ratio [3]: ≤ 1.5; selectivity ratio [7]: ≤ 1.5 |
| 1620 (≈ 313 µg/mL) | 202 (≈ 39 µg/mL) | 3240 (≈ 626 µg/mL) | 813 (≈ 157 µg/mL) | 103 (≈ 19.9 µg/mL) | 1620 (≈ 313 µg/mL) | 1620 (≈ 313 µg/mL) | 1620 (≈ 313 µg/mL) | 1620 (≈ 313 µg/mL) | 202 (≈ 39 µg/mL) | 51 (≈ 9.86 µg/mL) | 3240 (≈ 626 µg/mL) | 1620 (≈ 313 µg/mL) | CNC1=CC(=O)C=C(C(C)(C)C)C1=O | 15 | 23 | 14 | 25 | 10 | 8 | – |
| – | – | – | – | – | – | – | – | – | – | – | – | – | CCCCCCCCNC1=CC(=O)C(C[C@]2(C)[C@@H](C)CC[C@]3(C)C(C)=CCC[C@@H]23)=CC1=O | > 100 | > 100 | > 100 | > 100 | > 100 | > 100 | Activity (NCI-H460 [8]): 0.1%; Activity (NCI-H460 [9]): 96.1%; Activity (NCI-H460 [10]): 4.6%; Activity (NCI-H460 [11]): 0.7%; Activity (NCI-H460 [12]): 0%; viability at 72 h, 25 µM [13]: 93.4%; Activity (HaCaT [14]): 0.7%; Activity (HaCaT [15]): 5.8%; Activity (NCI-H460 [16]): 95.1%; Activity (NCI-H460 [17]): inactive; Activity (HaCaT [18]): 0.1%; Activity (NCI-H460 [19]): 0.3%; Activity (NCI-H460 [20]): 3.1% |

From ChEMBL document CHEMBL3822380, “Simple avarone mimetics as selective agents against multidrug resistant cancer cells” (Eur J Med Chem, 2016)
